From ChEMBL document CHEMBL2057098, “Novel 1,2,4-triazolo[1,5-a]pyridines and their fused ring systems attenuate oxidative stress and prolong lifespan of Caenorhabiditis elegans” (2012)
The source made the active and inactive calls. The calls are words filed in the database; no cut-off is given here.

Assays:
Caenorhabditis elegans [1] = test: Antioxidant activity against parquat-induced oxidative stress in wild type Caenorhabditis elegans Bristol N2 assessed as increase in survival time at 500 nM to 1 uM; format: functional, organism-based
Summary of the method: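 Age-synchronised 7-day-old adult N2 worms were placed overnight on agar plates with 40 μM FUDR and paraquat, with or without compound (50 nM, 500 nM, 1 μM), at 20 °C. Viability was scored over 20 h, with 30 worms per trial in three independent experiments. Survival was plotted as Kaplan–Meier curves.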

Caenorhabditis elegans [2] = test: Antioxidant activity against parquat-induced oxidative stress in wild type Caenorhabditis elegans Bristol N2 assessed as increase in survival time at 500 nM (reference value: 17.64 +/- 0.19 days); format: functional
Caenorhabditis elegans [3] = test: Antioxidant activity against parquat-induced oxidative stress in wild type Caenorhabditis elegans Bristol N2 assessed as increase in survival time at 1 uM (reference value: 17.64 +/- 0.19 days); format: functional
Caenorhabditis elegans [4] = test: Antioxidant activity against parquat-induced oxidative stress in wild type Caenorhabditis elegans Bristol N2 assessed as increase in survival time; format: functional, organism-based
Summary of the method: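 Seven-day-old synchronised N2 adults, 30 worms per trial at 20 °C. Worms were placed overnight on agar containing paraquat and 40 μM FUDR, with or without test compound. Viability was scored over a 20 h period. Three independent experiments.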

Caenorhabditis elegans [5] = test: Antioxidant activity against heat-induced oxidative stress in wild type Caenorhabditis elegans Bristol N2 assessed as increase in survival time measured for 16 hrs at 37 degC relative to control; format: functional, organism-based
Caenorhabditis elegans [6] = test: Antioxidant activity in wild type Caenorhabditis elegans Bristol N2 assessed as decrease in oxidative stress-induced carboxymethyllysine formation by ELISA; format: functional, organism-based
Summary of the method: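 Protein extracts came from N2 worms treated for 7 days with or without compound, with 40 μM FUDR; protein was quantified. CML was measured by competitive ELISA on streptavidin-coated plates using biotinylated glucose-glycated BSA and an HRP-labelled mouse monoclonal anti-CML antibody.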

Caenorhabditis elegans [7] = test: Antioxidant activity against lipid peroxidation in wild type Caenorhabditis elegans Bristol N2 assessed as decrease of malondialdehyde level; format: functional, organism-based
Summary of the method: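 N2 worms were kept 7 days on plates with 40 μM FUDR, with or without compound. They were washed by sucrose flotation, homogenised in Tris-HCl pH 7.9 buffer with protease inhibitors, and centrifuged. The lysate was treated with 8.1% SDS for 10 min at room temperature, then boiled 60 min with 20% acetic acid and 0.6% thiobarbituric acid, with 0.01% BHT present. A butanol:pyridine (15:1) extract was read at 532 nm against a tetramethoxypropane standard. MDA was expressed as nmol/g protein.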

Caenorhabditis elegans [8] = test: Antioxidant activity against parquat-induced oxidative stress in wild type Caenorhabditis elegans Bristol N2 assessed as increase in survival time at 50 nM (reference value: 17.64 +/- 0.19 days); format: functional
Caenorhabditis elegans [9] = test: Antioxidant activity against heat-induced oxidative stress in wild type Caenorhabditis elegans Bristol N2 assessed as increase in survival time at 50 nM […] relative to control; format: functional
Caenorhabditis elegans [10] = test: Antioxidant activity against heat-induced oxidative stress in wild type Caenorhabditis elegans Bristol N2 assessed as increase in survival time at 500 nM […] relative to control; format: functional
Caenorhabditis elegans [11] = test: Antioxidant activity against heat-induced oxidative stress in wild type Caenorhabditis elegans Bristol N2 assessed as increase in survival time at 1 uM […] relative to control; format: functional

Q: What does the source list for `CCSc1nn2c(=O)c(/C=N/O)c(Cl)c(C#N)c2n1-c1ccccc1`?
A: Activity (Caenorhabditis elegans [1]): inactive; Activity (Caenorhabditis elegans [2]): inactive

Q: With `CCOC(=O)c1cc2c(=O)n3nc(SCC)n(-c4ccccc4)c3c(C#N)c2[nH]1` as the molecule, how does the Activity (Caenorhabditis elegans [1]) read?
A: inactive

Q: What about the Activity (Caenorhabditis elegans [2]) of the same molecule?
A: inactive

Q: Which results are given for `CCSc1nn2c(=O)c(C#N)c(N)c(C#N)c2n1-c1ccccc1`?
A: Time (Caenorhabditis elegans [3]): 21 days; Activity (Caenorhabditis elegans [4]): Dose-dependent effect; Activity (Caenorhabditis elegans [5]): Dose-dependent effect; Activity (Caenorhabditis elegans [6]): Dose-dependent effect; Activity (Caenorhabditis elegans [7]): Dose-dependent effect; Time (Caenorhabditis elegans [2]): 19.76 days; Time (Caenorhabditis elegans [8]): 18 days; fold change (FC) (Caenorhabditis elegans [9]): 1.8; fold change (FC) (Caenorhabditis elegans [10]): 2; fold change (FC) (Caenorhabditis elegans [11]): 2.5

Q: Which Activity (Caenorhabditis elegans [1]) does the source give for `CCSc1nn2c(=O)c(/C=N/O)c(NCC(C)C)c(C#N)c2n1-c1ccccc1` here?
A: inactive

Q: And the Activity (Caenorhabditis elegans [2])?
A: inactive
